Source: PubChem (The Scripps Research Institute Molecular Screening Center)
Hits are enriched below; roughly 3.1% of the tested compounds scored in any of these assays.
OX1R antag-1 – antagonists of human orexin 1 receptor (OX1R). inhibition, % at 6.6 µM. OX1R-expressing cells, FRET antagonist read-out. hit rate 1.8% among 330,000. AID 485270, 2010. Orexin/Hypocretin receptor type 1 (Homo sapiens), O43613; in the data active means inhibition mostly above about 38%, no sharp cut-off; inactive means mostly below about 40%;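 further: 0% = agonist challenge alone and 100% = reference antagonist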
Target sequence (O43613 whole entry, looked up): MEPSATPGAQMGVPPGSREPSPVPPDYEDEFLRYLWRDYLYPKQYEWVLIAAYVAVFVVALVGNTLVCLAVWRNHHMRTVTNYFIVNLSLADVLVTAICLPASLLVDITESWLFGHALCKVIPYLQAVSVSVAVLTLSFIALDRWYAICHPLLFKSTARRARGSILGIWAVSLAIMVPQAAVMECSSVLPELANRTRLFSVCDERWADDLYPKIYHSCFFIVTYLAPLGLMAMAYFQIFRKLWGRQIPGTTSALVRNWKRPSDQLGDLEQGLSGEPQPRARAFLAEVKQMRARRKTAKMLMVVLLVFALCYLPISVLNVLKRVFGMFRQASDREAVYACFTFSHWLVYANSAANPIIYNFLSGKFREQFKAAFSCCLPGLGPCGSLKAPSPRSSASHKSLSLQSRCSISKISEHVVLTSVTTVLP
GalR3 antagonist – GalR3 antagonists in HEK293 cells, primary screen, cell-based, fluorescence readout. hit rate 0.44% among 360,000. HEK293 GalR3-CNG cAMP membrane potential fluorescence; galR3 body fused to GalR1 C-terminus. Galanin receptor type 3 (Homo sapiens), O60755. inhibition, % at 3 µM;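 active means inhibition above the screen-wide average plus 3 SD, cut at about 13% in these data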;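 further: forskolin and galanin both at EC90 stimulate the cells; cAMP rise reported by CNG channel membrane potential dye signal; 0% = forskolin plus galanin with DMSO and 100% = forskolin alone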
Target sequence (O60755 1-299 limits assumed): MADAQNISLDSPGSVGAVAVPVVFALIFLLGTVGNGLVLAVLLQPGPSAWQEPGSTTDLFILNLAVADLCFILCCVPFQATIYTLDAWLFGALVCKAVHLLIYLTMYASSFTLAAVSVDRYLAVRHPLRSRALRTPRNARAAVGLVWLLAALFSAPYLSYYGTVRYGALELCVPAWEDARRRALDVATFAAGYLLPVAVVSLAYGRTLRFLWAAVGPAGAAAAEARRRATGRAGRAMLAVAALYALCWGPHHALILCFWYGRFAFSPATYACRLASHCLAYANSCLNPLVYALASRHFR
GPR7 antagonist – GPR7 receptor antagonists, primary screen, cell-based, fluorescence, single concentration; hit rate 1.1% among 290,000; AID 1861, 2009; GPR7-expressing cells, fluorescence antagonist assay; inhibition, % at 4.4 µM; Neuropeptides B/W receptor type 1 (Homo sapiens), P48145; in the data active means inhibition above about 16%, passing the limit was not always enough;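 further: cells stimulated with the agonist NPW; 0% = agonist with vehicle and 100% = vehicle without agonist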
OX1R antag-2 – OX1R (HCRTR1) antagonists, primary screen, fluorescence, CHO/OX1R cells, Fluo-8 calcium, orexin A; Fluo-8 calcium fluorescence; hit rate 0.43% among 330,000; inhibition, % at 5 µM; Orexin/Hypocretin receptor type 1 (Homo sapiens), O43613;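 active means inhibition above its plate's threshold, mean inhibition of all tested compounds on the plate plus 3 SD, cut at about 37% in these data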;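 further: 0% = orexin A challenge wells and 100% = SB-334867-A antagonist wells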
CHO parental Ca – ATP-evoked calcium signal inhibitors, parental CHO, primary screen, counter-screen for OX1R antagonist project, cell-based, fluorescence, Fluo-8 calcium dye | parental CHO-K1, ATP-induced calcium, Fluo-8 fluorescence | inhibition, % at 5.6 µM | hit rate 0.63% among 330,000 | AID 463079, 2010;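 active means inhibition above that plate's mean sample inhibition plus 3 SD, cut at about 26% in these data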;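 further: 0% = ATP-challenged DMSO wells and 100% = DMSO wells without ATP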
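Test system: untransfected parental CHO cell line; also added: ATP stimulus; dosing: 5.6 µM, single dose; signal: calcium-sensitive Fluo-8 fluorescence; measure: percent inhibition of ATP-evoked calcium rise, normalized to controls; benchmarks: low control ATP plus DMSO, high control DMSO only; replication: one well per compound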
GalR3 antag conf – GalR3 antagonist hit confirmation, cell-based, fluorescence, triplicate | shares compounds with GalR3 antagonist | HEK293 GalR3 CNG cAMP biosensor, membrane potential fluorescence; galR3 fused to GalR1 carboxy tail; challenged with forskolin and galanin at EC90 | inhibition, % at 3 µM | hit rate 59% among 1,600 | AID 652245, 2013;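 active means inhibition above the primary screen's cutoff, the mean inhibition of all screened compounds plus 3 SD, cut at about 13% in these data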;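 further: 0% = forskolin plus galanin and 100% = forskolin alone with DMSO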
CNG parental – nonspecific cAMP agonists in parental HEK-CNG cells, counter-screen for GalR3 antagonist project, cell-based, fluorescence, high throughput; hit rate 10% among 1,600; activation, % at 3 µM; shares compounds with GalR3 antagonist; HEK293-CNG parental cells, cAMP membrane potential fluorescence; normalised: DMSO wells 0%, forskolin wells 100%; AID 652268, 2013; in the data active means activation above about 1.3%
Active calls of the source: *; . = no result given.

SMILES | OX1R antag-1 | GalR3 antagonist | GPR7 antagonist | OX1R antag-2 | CHO parental Ca | GalR3 antag conf | CNG parental
CC1=C(C(=O)N2CCCCCC2)CC(CC(=O)NCCN2CCOCC2)C(=O)N1Cc1ccc(C(C)(C)C)cc1 (stereo not drawn) | . | -6 | . | . | . | . | .
COc1cccc(-c2cc(NC=O)c3ncc(-c4ccc(OC)c(OC)c4)n3c2)c1 | . | 38* | . | . | . | 39* | 1
COC(=O)[C@]12CCCCC=C1N(Cc1cccc3ccccc13)C(=O)[C@H](CC(=O)NCCc1ccccc1OC)C2 | . | 4 | . | . | . | . | .
CCOC(=O)C1CCN(c2ccc([N+](=O)[O-])cc2S(=O)(=O)N2CCOCC2)CC1 | 31 | -9 | 3 | -21 | -4 | . | .
COc1ccc(N(CC(=O)Nc2ccccc2C)S(=O)(=O)c2c(C)[nH]c(=O)[nH]c2=O)cc1 | 6 | 14* | 13 | -16 | -10 | -6 | 0
O=C1c2ccccc2S(=O)(=O)c2cc(C(=O)N3CCN(C(=O)c4ccccc4)CC3)ccc21 | 39 | -3 | . | -12 | -5 | . | .
O=C(Nc1ccc(Cl)cc1C(=O)c1ccccn1)c1ccccc1 | . | -7 | . | . | . | . | .
Cc1ccc(C(=O)CSc2ccc(-c3ccccc3)nn2)cc1 | 36 | -4 | 2 | -17 | -18 | . | .
COC(=O)CCCC1=CC2=CC(=O)C(C)(OC(=O)c3cccs3)C(=O)C2=CN1Cc1ccccc1 (stereo not drawn) | 34 | 0 | . | -39 | -20 | . | .
O=C(NC1CCCCC1)c1ccc(Br)o1 | 17 | 0 | -16 | -15 | -12 | . | .
COc1ccc(C2=NN(C(=O)c3cccs3)C(O)(C(F)(F)F)C2)cc1 (stereo not drawn) | 1 | 88* | -22 | -42 | -45 | 94* | 1
Clc1ccc(COc2cccc(CNCc3ccncc3)c2)cc1 | 12 | 32* | 11 | -4 | 16 | 93* | 1
O=C(NCc1ccccc1)C(Cc1ccccc1)NS(=O)(=O)c1cccc2nsnc12 (stereo not drawn) | 24 | -2 | 7 | -10 | -17 | . | .
Cc1c(C(=O)OCC(C)C)[nH]c2c1C(=O)CC(c1ccco1)C2 (stereo not drawn) | 1 | 17* | -3 | -25 | -8 | 3 | 2.5*
CCN(Cc1cc(OC)c(OC)c(OC)c1)S(=O)(=O)c1ccccc1Br | . | 1 | . | . | . | . | .
O=C(C1CCN(CCc2ccccc2)CC1)N1CCOCC1 | . | 0 | . | . | . | . | .
Cc1ccc(-n2ncc3c2CCCC3NC(=O)c2ccoc2)cc1C (stereo not drawn) | 46 | -4 | -9 | -27 | -12 | . | .
Nc1ncnc2c1ncn2[C@@H]1O[C@H](CO)[C@@H](O)[C@H]1O | 16 | 112* | -25 | -1 | -2 | -20 | 5.8*
CCN1/C(=C/c2ccc3cc(C)ccc3[n+]2CC)Sc2ccccc21 | 103* | 38* | 44* | 86* | 89* | 45* | 12*
Cc1onc(-c2ccccc2)c1-c1nc2ccccc2c(=O)o1 | 10 | 16* | -5 | -11 | -3 | 13* | 2.0*
COC(=O)C1=C(C)N(C)C(=NCC2CC2)NC1c1cccc(C(F)(F)F)c1 (stereo not drawn) | . | -7 | . | . | . | . | .
O=[N+]([O-])c1ccccc1-c1cc(-c2cc(Cl)ccc2O)n[nH]1 | 23 | 19* | 3 | 17 | 28 | -2 | -2
CCC(c1nnnn1-c1ccc2c(c1)OCCO2)N1CCN(C(C)=O)CC1 (stereo not drawn) | . | 0 | . | . | . | . | .
CCc1nc2ccccc2c(C(=O)OCC(=O)Nc2cccc(S(=O)(=O)NC3=NCCCCC3)c2)c1C | 19 | 14* | 1 | -19 | -4 | 0 | -1
CNC(=S)N/N=C/c1ccc(OCC(=O)Nc2c(C)cc(C)cc2C)c(OC)c1 | 13 | 19* | -11 | -25 | -9 | 23* | 0
SMILES | OX1R antag-1 | GalR3 antagonist | GPR7 antagonist | OX1R antag-2 | CHO parental Ca | GalR3 antag conf | CNG parental
COc1cc(C(=O)O[C@H]2CC(C)=CC[C@@]3(C)CC[C@@](O)(C(C)C)[C@H]23)ccc1O | 12 | 26* | -15 | -16 | 9 | 21* | 0
COc1ccc(NS(=O)(=O)c2cc(C(=O)N3CCN(C(C)=O)CC3)ccc2Cl)cc1 | 0 | -4 | -5 | -8 | -13 | . | .
CCC(O)C1CCN(C(=O)c2cc(COc3ccc4ncccc4c3)on2)CC1 (stereo not drawn) | 30 | 101* | 13 | 12 | 31* | 91* | 0
C#CCN1CC(COc2ccccc2)Oc2cccc(Oc3ccc(OC)cc3)c2S1(=O)=O (stereo not drawn) | . | -5 | . | . | . | . | .
O=C(Nc1cccc(S(=O)(=O)c2cccc(NC(=O)c3ccco3)c2)c1)c1ccco1 | 21 | 41* | -13 | -12 | 1 | 45* | -1
CC(C)(C)CNc1cc(N2CCCC2)ccc1[N+](=O)[O-] | 9 | . | -7 | -14 | -14 | . | .
O=C(Nc1cccc(S(=O)(=O)N2CCCC2)c1)[C@H]1C[C@H](O)[C@@H](CO)O1 | . | -6 | . | . | . | . | .
Cc1ccccc1CN1C(=O)c2ccccc2C1c1nnnn1Cc1ccccc1 (stereo not drawn) | . | -4 | . | . | . | . | .
CCc1cccc(OCC(=O)Nc2ccc(C)c(S(=O)(=O)N3CCCCCC3)c2)c1 | 34 | 87* | . | 22 | 35* | 80* | 0
O=C(CN1CCN(c2ccc([N+](=O)[O-])cc2Cl)CC1)N1CCOCC1 | 25 | 1 | 3 | -14 | -20 | . | .
CCC(C)[C@H](NS(=O)(=O)c1ccc(C)cc1)C(=O)N1CCC(C(=O)N[C@H](C(=O)O)c2ccccc2)CC1 (stereo partly drawn) | 18 | 30* | -8 | -22 | -8 | 12 | 0
O=[N+]([O-])c1ccc(COc2cccc(CN3CCCCC3)c2)cc1 | . | -5 | . | . | . | . | .
COc1ccc(/C=C/C(=O)Nc2ccccc2Cl)cc1S(=O)(=O)N1CCOCC1 | 25 | 15* | -5 | -15 | -21 | -4 | 0
COc1ccc(-c2coc3c(C(=O)NCc4cccs4)cccc23)c(C)c1 | . | -7 | . | . | . | . | .
COc1cc(/C=C/C2=NNC(=O)CC2)cc(OC)c1OC | 3 | 20* | -14 | -16 | -12 | 16* | 0
O=C(NCc1c(Cl)cccc1Cl)c1[nH]c(C(F)(F)F)nc1-c1ccccc1 | . | -5 | . | . | . | . | .
